Test results reported in ChEMBL document CHEMBL4304758, “Development of Peptide-Based Sirtuin Defatty-Acylase Inhibitors Identified by the Fluorescence Probe, SFP3, That Can Efficiently Measure Defatty-Acylase Activity of Sirtuin” (J Med Chem, 2019).
Calls of active or inactive are those of the source. The calls are words filed in the database; no cut-off is given here. Residues, ends and D or L forms follow the SMILES beside them. *: point of attachment. Phenylacetyl(4-E-phenylazo) = O=C(Cc1ccc(/N=N/c2ccccc2)cc1)*

Assays:
[1] = biological target: T1, NAD-dependent protein deacetylase sirtuin-3, mitochondrial (Homo sapiens) (UniProt Q9NTG7); assay: Inhibition of recombinant human SIRT3 (118 to 399 residues) defatty-acylase activity expressed in Escherichia coli at 2 uM using SFP3 as substrate measured at 5 mins interval for 60 mins in presence of NAD+ by fluorescence assay relative to control
T1 sequence (whole entry): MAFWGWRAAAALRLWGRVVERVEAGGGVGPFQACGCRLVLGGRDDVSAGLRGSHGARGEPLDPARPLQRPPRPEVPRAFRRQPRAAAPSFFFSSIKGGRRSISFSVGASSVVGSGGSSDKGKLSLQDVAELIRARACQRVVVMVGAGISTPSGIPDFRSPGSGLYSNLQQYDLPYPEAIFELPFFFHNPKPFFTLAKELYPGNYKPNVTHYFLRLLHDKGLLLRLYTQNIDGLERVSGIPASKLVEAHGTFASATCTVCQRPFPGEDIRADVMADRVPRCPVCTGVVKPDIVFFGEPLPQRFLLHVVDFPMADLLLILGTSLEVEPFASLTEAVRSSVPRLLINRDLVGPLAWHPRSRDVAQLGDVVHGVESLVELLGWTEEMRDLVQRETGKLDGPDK
How it was run: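 SIRT3 at 60 nM final with 2.5 μM SFP3 and 500 μM NAD⁺ in Tris-HCl pH 8.0, 150 mM NaCl, 1 mM DTT, 0.05% Triton X-100. Final DMSO 0.2%, or 0.5% for AGK2/NAM. Fluorescence Ex 485/Em 535 nm every 5 min for 60 min at 37 °C. n = 3.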

[2] = biological target: T1, NAD-dependent protein deacetylase sirtuin-3, mitochondrial (Homo sapiens); assay: Inhibition of recombinant human SIRT3 (118 to 399 residues) demyristoylase activity expressed in Escherichia coli at 1 uM using p53(Myr)-AMC as substrate measured after 3 hrs in presence of NAD+ and trypsin by fluorescence assay relative to control
How it was run: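 SIRT3 at 120 nM with 50 μM p53(Myr)-AMC and 500 μM NAD⁺ in Tris-HCl pH 8.0/NaCl/DTT/Triton buffer, 0.5% DMSO, 3 h at room temperature. Trypsin (100 nM) plus nicotinamide (1 mM) then added. Fluorescence Ex 355/Em 460 nm every 5 min for 20 min at 37 °C. n = 3.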

HeLa = assay: Cytotoxicity against human HeLa cells assessed as reduction in cell viability at 50 uM measured after 72 hrs by CCK8 assay; assay type: functional, cell-based
How it was run: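 HeLa cells, 1.0 × 10⁴ per well on PLL-coated plates, grown overnight in DMEM with 10% FBS and penicillin/streptomycin, 37 °C, 5% CO₂. Compounds added in DMEM (2% DMSO stock), range 1.56–50 μM final, for 72 h. CCK-8 reagent then 2 h at 37 °C, absorbance read at 450 nm. DMSO control.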

[3] = biological target: T2, NAD-dependent protein deacetylase sirtuin-1 (Homo sapiens) (UniProt Q96EB6); assay: Inhibition of recombinant human C-terminal His6-tagged SIRT1 (Met1 to Ser747 residues) defatty-acylase activity expressed in Escherichia coli at 2 uM using SFP3 as substrate measured at 5 mins interval for 60 mins in presence of NAD+ by fluorescence assay relative to control
T2 sequence (whole entry): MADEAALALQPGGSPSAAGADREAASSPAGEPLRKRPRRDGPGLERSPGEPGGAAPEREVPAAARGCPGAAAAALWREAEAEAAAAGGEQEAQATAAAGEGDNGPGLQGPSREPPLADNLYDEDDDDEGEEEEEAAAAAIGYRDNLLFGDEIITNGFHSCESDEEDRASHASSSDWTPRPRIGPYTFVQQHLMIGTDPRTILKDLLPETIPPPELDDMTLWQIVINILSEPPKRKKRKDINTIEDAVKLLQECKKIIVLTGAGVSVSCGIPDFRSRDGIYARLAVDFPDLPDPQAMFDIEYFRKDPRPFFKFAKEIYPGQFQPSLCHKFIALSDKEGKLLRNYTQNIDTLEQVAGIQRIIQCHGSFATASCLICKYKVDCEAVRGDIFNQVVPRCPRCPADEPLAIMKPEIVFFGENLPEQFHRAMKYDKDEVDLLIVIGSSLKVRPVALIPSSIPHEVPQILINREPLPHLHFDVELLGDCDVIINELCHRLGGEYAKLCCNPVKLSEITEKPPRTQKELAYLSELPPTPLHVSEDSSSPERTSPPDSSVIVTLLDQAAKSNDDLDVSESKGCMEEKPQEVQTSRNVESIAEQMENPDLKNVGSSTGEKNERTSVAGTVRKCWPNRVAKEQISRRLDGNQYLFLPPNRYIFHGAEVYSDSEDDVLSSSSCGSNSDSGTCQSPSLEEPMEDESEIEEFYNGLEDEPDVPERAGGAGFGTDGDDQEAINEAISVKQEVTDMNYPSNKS

[4] = biological target: T2, NAD-dependent protein deacetylase sirtuin-1 (Homo sapiens); assay: Inhibition of recombinant human C-terminal His6-tagged SIRT1 (Met1 to Ser747 residues) demyristoylase activity expressed in Escherichia coli at 1 uM using p53(Myr)-AMC as substrate measured after 3 hrs in presence of NAD+ and trypsin by fluorescence assay relative to control
How it was run: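 SIRT1 at 14 nM final with 50 μM p53(Myr)-AMC and 500 μM NAD⁺ in Tris-HCl pH 8.0/NaCl/DTT/Triton buffer, 0.5% DMSO, 3 h at room temperature. Trypsin (100 nM final) plus nicotinamide (1 mM final) then added. Fluorescence Ex 355/Em 460 nm read every 5 min for 20 min at 37 °C. n = 3.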

[5] = biological target: NAD-dependent protein deacylase sirtuin-6 (Homo sapiens) (UniProt Q8N6T7); assay: Inhibition of recombinant human N-terminal polyhis-tagged SIRT6 (1 to 355 residues) defatty-acylase activity expressed in Escherichia coli at 2 uM using SFP3 as substrate measured at 5 mins interval for 60 mins in presence of NAD+ by fluorescence assay relative to control
Sequence of NAD-dependent protein deacylase sirtuin-6 (Homo sapiens) (Q8N6T7 whole entry, the tested form may be a part): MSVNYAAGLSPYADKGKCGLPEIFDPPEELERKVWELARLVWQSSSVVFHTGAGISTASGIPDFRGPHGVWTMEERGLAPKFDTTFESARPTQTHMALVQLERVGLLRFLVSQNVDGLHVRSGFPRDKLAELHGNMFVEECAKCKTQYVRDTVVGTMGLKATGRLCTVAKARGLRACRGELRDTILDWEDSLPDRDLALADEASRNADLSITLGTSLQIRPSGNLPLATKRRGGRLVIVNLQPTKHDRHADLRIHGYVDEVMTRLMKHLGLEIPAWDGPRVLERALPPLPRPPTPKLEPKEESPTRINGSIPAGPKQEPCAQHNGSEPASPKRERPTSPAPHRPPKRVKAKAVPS

[6] = biological target: T3, NAD-dependent protein deacetylase sirtuin-2 (Homo sapiens) (UniProt Q8IXJ6); assay: Inhibition of recombinant human SIRT2 demyristoylase activity at 1 uM using p53(Myr)-AMC as substrate measured after 3 hrs in presence of NAD+ and trypsin by fluorescence assay relative to control
T3 sequence (whole entry): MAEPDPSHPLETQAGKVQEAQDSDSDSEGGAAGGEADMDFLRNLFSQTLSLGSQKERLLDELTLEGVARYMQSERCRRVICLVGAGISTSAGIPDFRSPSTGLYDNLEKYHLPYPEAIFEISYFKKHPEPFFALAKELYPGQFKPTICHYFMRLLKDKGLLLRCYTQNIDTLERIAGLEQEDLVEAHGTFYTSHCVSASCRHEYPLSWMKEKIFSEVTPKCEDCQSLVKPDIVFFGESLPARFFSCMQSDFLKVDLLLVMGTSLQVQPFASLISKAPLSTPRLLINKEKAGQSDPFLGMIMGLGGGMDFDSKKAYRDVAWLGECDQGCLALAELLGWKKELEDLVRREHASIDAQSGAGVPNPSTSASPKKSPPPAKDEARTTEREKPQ

[7] = biological target: T3, NAD-dependent protein deacetylase sirtuin-2 (Homo sapiens); assay: Inhibition of recombinant human SIRT2 defatty-acylase activity at 2 uM using SFP3 as substrate measured at 5 mins interval for 60 mins in presence of NAD+ by fluorescence assay relative to control
[8] = biological target: T3, NAD-dependent protein deacetylase sirtuin-2 (Homo sapiens); assay: Inhibition of recombinant human SIRT2 demyristoylase activity using H4K16-Myr as substrate measured after 2 hrs in presence of NAD+ by HPLC analysis
How it was run: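 H4K16-Myr at 100 μM with 500 μM NAD⁺ and 175 nM SIRT2 in Tris-HCl pH 8.0/NaCl/Triton buffer without DTT, 0.5% DMSO, 2 h at 37 °C. Inhibitors at 0.1–10 μM; AGK2 at 50 μM, NAM at 500 μM. Stopped with HCl/MeOH. Demyristoylated H4K16 product measured by HPLC at 280 nm. Percent inhibition, n = 3.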

[9] = biological target: T3, NAD-dependent protein deacetylase sirtuin-2 (Homo sapiens); assay: Inhibition of recombinant human SIRT2 deacylation activity using H4K16-Ac as substrate measured after 30 mins in presence of NAD+ by HPLC analysis
How it was run: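 H4K16-Ac peptide at 100 μM with 500 μM NAD⁺ and 175 nM SIRT2 in Tris-HCl pH 8.0/NaCl/Triton buffer lacking DTT, 0.5% DMSO, 30 min at 37 °C. Inhibitors at 0.01–10 μM. Stopped with HCl in MeOH. Deacetylated product quantified by reversed-phase HPLC at 280 nm.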

inhibition [1] [%] | inhibition [2] [%] | inhibition [3] [%] | inhibition [4] [%] | inhibition [5] [%] | inhibition [6] [%] | inhibition [7] [%] | inhibition [8] | inhibition [9] | Compound | Activity (HeLa)
-0.9 | -1.2 | 0.81 | 2.7 | -3.3 |  |  |  |  | CCCCCCCCCCCCCC(=S)NCCCC[C@H](NC(=O)OCc1ccccc1)C(=O)Nc1ccccc1 | Active
 |  |  |  | 28 |  |  |  |  | CC[C@H](C)[C@H](NC(C)=O)C(=O)N[C@@H](CCCCNC(=O)Cc1ccc(/N=N/c2ccccc2)cc1)C(=O)N[C@@H](CCCNC(=N)N)C(N)=O | 
5.9 | 2.6 | 8.8 | 20 | 3.8 | 5.3 | 18 |  |  | C[C@H](NC(=O)[C@H](CCCCNC(=O)Cc1ccc(/N=N/c2ccc(O)cc2)cc1)NC(=O)OCc1ccccc1)C(N)=O | 
7 | -0.13 | 2 | 6.3 | -0.32 | 2.9 | 1.4 |  |  | C[C@H](NC(=O)[C@H](CCCCNC(=O)Cc1ccc(/N=N/c2ccc(OCCc3ccccc3)cc2)cc1)NC(=O)OCc1ccccc1)C(N)=O | 
-0.08 | 5.6 | 1.3 | 2.8 | -7.4 | 3.2 | 13 |  |  | C[C@H](NC(=O)[C@H](CCCCNC(=O)Cc1ccc(/N=N/c2ccc(OCc3ccccc3)cc2)cc1)NC(=O)OCc1ccccc1)C(N)=O | 
 |  |  |  | -2.2 |  |  |  |  | Cc1cc(C)nc(SCC(=O)Nc2ncc(Cc3cccc4ccccc34)s2)n1 | 
 |  |  |  | 32 |  |  | Dose-dependent effect | Dose-dependent effect | CC[C@H](C)[C@H](NC(=O)[C@H](CCCNC(=N)N)NC(C)=O)C(=O)N[C@@H](CCCCNC(=O)Cc1ccc(/N=N/c2ccccc2)cc1)C(=O)N[C@@H](CCCNC(=N)N)C(=O)N[C@@H](Cc1ccc(O)cc1)C(N)=O (Ac-RIK(Phenylacetyl(4-E-phenylazo))RY-NH2) | inactive
